ChEMBL document CHEMBL1126301, “Anti-HIV-I activity of linked lexitropsins” (J Med Chem, 1992)
Converted amounts (≈) assume the structure as drawn. The source made the active and inactive calls. No cut-off for these calls is given here.

Experiments:
[1] = system: Human immunodeficiency virus 1; test: Inhibitory activity against HIV-1 in T4-lymphocytes (CEM cell line).; format: functional, organism-based; conditions: Human immunodeficiency virus 1, CCRF-CEM
CCRF-CEM [2] = test: Inhibitory activity against T4-lymphocytes (CEM cell line) infected with HIV-1; moderate; format: functional, cell-based; conditions: Homo sapiens
CCRF-CEM [3] = test: Inhibition of T4-lymphocytes (CEM cell line) infected with HIV-1.; format: functional, cell-based; conditions: Homo sapiens
CCRF-CEM [4] = test: Inhibitory activity against T4-lymphocytes (CEM cell line) infected with HIV-1; active; format: functional, cell-based; conditions: Homo sapiens
Murine leukemia virus [5] = test: Inhibitory activity on moloney murine leukemia retrovirus.; format: functional
Summary of the method: (§1)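 SC-1 cells (3.5 × 10⁴ mL⁻¹) seeded in 5% FBS-MEM 1 day ahead. Compound dilutions added in triplicate, then 20-40 pfu Moloney virus per well, shaken at 0, 30 and 60 min. Incubated 5 days, 37 °C, 5% CO₂; viability checked for toxicity. Then UV 3 min, XC cells overlaid (2 × 10⁵ mL⁻¹), 4 days, 0.5% crystal violet stain, plaques counted. MIC₅₀ interpolated between two dilutions.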

[6] = Therapeutic index(TI) was measured as ratio of TD50 and MIC50 (Retrovirus); conditions: retroviridae
Murine leukemia virus [7] = test: Concentration inhibiting moloney murine leukemia retrovirus; format: functional; summary of the method: as §1
CCRF-CEM [8] = test: Inhibitory activity against T4-lymphocytes (CEM cell line) infected with HIV-1; inactive; format: functional, cell-based; conditions: Homo sapiens
HIV-1 = test: Therapeutic index (TI) was measured as ratio of IC50 and EC50 (HIV-1); conditions: human immunodeficiency virus 1; read-out: TI50

Compound | EC50 [1] [µM] | Activity (CCRF-CEM [2]) | IC50 (CCRF-CEM [3]) [µM] | TD50 (Murine leukemia virus [5]) [µg/mL] | TI [6] [TD50/MIC50] | also measured
Cn1cc(NC(=O)c2cc(NC(=O)[C@@H]3CCCC[C@H]3C(=O)Nc3cc(C(=O)Nc4cc(C(=O)NCCC(=N)N)n(C)c4)n(C)c3)cn2C)cc1C(=O)NCCC(=N)N | 5.6 | Moderate | 181 |  |  | 
Cn1cc(NC(=O)c2cc(NC(=O)[C@H]3CC[C@@H]3C(=O)Nc3cc(C(=O)Nc4cc(C(=O)NCCC(=N)N)n(C)c4)n(C)c3)cn2C)cc1C(=O)NCCC(=N)N | 0.42 |  |  |  |  | Activity (CCRF-CEM [4]): Active
Cn1cc(NC(=O)c2cc(NC(=O)CCCCCCCCCCC(=O)Nc3cc(C(=O)Nc4cc(C(=O)NCCC(=N)N)n(C)c4)n(C)c3)cn2C)cc1C(=O)NCCC(=N)N | 6.6 | Moderate | 78 |  |  | 
Cl.Cl.Cn1cc(NC(=O)c2cc(NC(=O)c3cc(NC(=O)[C@@H]4C5C=CC(C5)[C@H]4C(=O)Nc4cc(C(=O)Nc5cc(C(=O)Nc6cc(C(=O)NCCC(=N)N)n(C)c6)n(C)c5)n(C)c4)cn3C)cn2C)cc1C(=O)NCCC(=N)N |  |  |  | >100 | > 4.54 | 
Cl.Cl.Cn1cc(NC(=O)c2cc(NC(=O)c3cc(NC(=O)c4ccccc4C(=O)Nc4cc(C(=O)Nc5cc(C(=O)Nc6cc(C(=O)NCCC(=N)N)n(C)c6)n(C)c5)n(C)c4)cn3C)cn2C)cc1C(=O)NCCC(=N)N |  |  |  | >100 | > 1.26 | 
Cl.Cl.Cn1cc(NC(=O)c2cc(NC(=O)c3cc(NC(=O)c4cccc(C(=O)Nc5cc(C(=O)Nc6cc(C(=O)Nc7cc(C(=O)NCCC(=N)N)n(C)c7)n(C)c6)n(C)c5)c4)cn3C)cn2C)cc1C(=O)NCCC(=N)N |  |  |  | >100 | 2 | Activity (CCRF-CEM [4]): Active; MIC50 (Murine leukemia virus [7]): > 50 µg/mL
Cn1cc(NC(=O)c2cc(NC(=O)[C@H]3C[C@@H]3C(=O)Nc3cc(C(=O)Nc4cc(C(=O)NCCC(=N)N)n(C)c4)n(C)c3)cn2C)cc1C(=O)NCCC(=N)N | 3.44 | Moderate |  |  |  | 
Cl.Cl.Cl.Cn1cc(NC(=O)c2cc(NC(=O)c3cc(NC(=O)c4cc(C(=O)Nc5cc(C(=O)Nc6cc(C(=O)Nc7cc(C(=O)NCCC(=N)N)n(C)c7)n(C)c6)n(C)c5)cc(C(=O)Nc5cc(C(=O)Nc6cc(C(=O)Nc7cc(C(=O)NCCC(=N)N)n(C)c7)n(C)c6)n(C)c5)c4)cn3C)cn2C)cc1C(=O)NCCC(=N)N |  |  |  | >100 | > 1.6 | MIC50 (Murine leukemia virus [7]): 62.8 µg/mL
Cl.Cl.Cn1cc(NC(=O)c2cc(NC(=O)c3cc(NC(=O)c4cncc(C(=O)Nc5cc(C(=O)Nc6cc(C(=O)Nc7cc(C(=O)NCCC(=N)N)n(C)c7)n(C)c6)n(C)c5)c4)cn3C)cn2C)cc1C(=O)NCCC(=N)N |  | Moderate |  | >100 |  | MIC50 (Murine leukemia virus [7]): > 100 µg/mL
Cn1cc(NC(=O)c2cc(NC(=O)c3cc(NC(=O)CCCCCCC(=O)Nc4cc(C(=O)Nc5cc(C(=O)Nc6cc(C(=O)NCCC(=N)N)n(C)c6)n(C)c5)n(C)c4)cn3C)cn2C)cc1C(=O)NCCC(=N)N |  |  | > 100 |  |  | Activity (CCRF-CEM [8]): inactive
Cn1cc(NC(=O)c2cc(NC(=O)/C=C\C(=O)Nc3cc(C(=O)Nc4cc(C(=O)NCCC(=N)N)n(C)c4)n(C)c3)cn2C)cc1C(=O)NCCC(=N)N | 0.35 |  |  |  |  | Activity (CCRF-CEM [4]): Active
Cn1cc(NC(=O)c2cc(NC(=O)Nc3cc(C(=O)Nc4cc(C(=O)NCCC(=N)N)n(C)c4)n(C)c3)cn2C)cc1C(=O)NCCC(=N)N | 11.9 | Moderate |  |  |  | 
Cl.Cl.Cn1cc(NC(=O)c2cc(NC(=O)c3cc(NC(=O)/C=C\C(=O)Nc4cc(C(=O)Nc5cc(C(=O)Nc6cc(C(=O)NCCC(=N)N)n(C)c6)n(C)c5)n(C)c4)cn3C)cn2C)cc1C(=O)NCCC(=N)N |  |  |  | 84.29 | 7.52 | Activity (CCRF-CEM [8]): inactive
Cl.Cl.Cn1cc(NC(=O)c2cc(NC(=O)c3cc(NC(=O)c4ccc(C(=O)Nc5cc(C(=O)Nc6cc(C(=O)Nc7cc(C(=O)NCCC(=N)N)n(C)c7)n(C)c6)n(C)c5)cc4)cn3C)cn2C)cc1C(=O)NCCC(=N)N |  |  |  | >100 | > 25.13 | Activity (CCRF-CEM [4]): Active
Cn1cc(NC(=O)c2cc(NC(=O)c3cccc(C(=O)Nc4cc(C(=O)Nc5cc(C(=O)NCCC(=N)N)n(C)c5)n(C)c4)c3)cn2C)cc1C(=O)NCCC(=N)N | 3.55 |  |  |  |  | Activity (CCRF-CEM [4]): Active
Cn1cc(NC(=O)c2cc(NC(=O)c3cc(NC(=O)CCCCCCCCCCCCCCCCCCCCCCC(=O)Nc4cc(C(=O)Nc5cc(C(=O)Nc6cc(C(=O)NCCC(=N)N)n(C)c6)n(C)c5)n(C)c4)cn3C)cn2C)cc1C(=O)NCCC(=N)N |  |  | > 120 |  |  | Activity (CCRF-CEM [8]): inactive
Cn1cc(NC(=O)[C@@H]2CCC(N)=N2)cc1C(=O)NCCC(=N)N |  |  | > 127 |  |  | Activity (CCRF-CEM [8]): inactive

Compound | EC50 [1] [µM] | Activity (CCRF-CEM [2]) | IC50 (CCRF-CEM [3]) [µM] | TD50 (Murine leukemia virus [5]) [µg/mL] | TI [6] [TD50/MIC50] | also measured
Cn1cc(NC(=O)[C@H]2CCC(N)=N2)cc1C(=O)NCCC(=N)N |  |  | > 127 |  |  | Activity (CCRF-CEM [8]): inactive
Cl.Cl.Cn1cc(NC(=O)c2cc(NC(=O)c3cc(NC(=O)c4cccc(C(=O)Nc5cc(C(=O)Nc6cc(C(=O)Nc7cc(C(=O)NCCC(=N)N)n(C)c7)n(C)c6)n(C)c5)n4)cn3C)cn2C)cc1C(=O)NCCC(=N)N |  |  |  | >100 | > 4.4 | Activity (CCRF-CEM [4]): Active
Cl.Cl.Cn1cc(NC(=O)c2cc(NC(=O)c3cc(NC(=O)C4CCC4C(=O)Nc4cc(C(=O)Nc5cc(C(=O)Nc6cc(C(=O)NCCC(=N)N)n(C)c6)n(C)c5)n(C)c4)cn3C)cn2C)cc1C(=O)NCCC(=N)N (stereo not given) |  | Moderate |  | 83.5 | 1.7 | MIC50 (Murine leukemia virus [7]): > 50 µg/mL
Cn1cc(NC(=O)c2cc(NC(=O)CCCCCCCCCC(=O)Nc3cc(C(=O)Nc4cc(C(=O)NCCC(=N)N)n(C)c4)n(C)c3)cn2C)cc1C(=O)NCCC(=N)N | 3.9 | Moderate | 57 |  |  | selectivity ratio (HIV-1): 14.6
Cn1cc(NC(=O)c2cc(NC(=O)[C@@H]3CCC(N)=N3)c[nH]2)cc1C(=O)NCCC(=N)N | 88 | Moderate | 750 |  |  | selectivity ratio (HIV-1): 8.5
Cl.Cl.Cn1cc(NC(=O)c2cc(NC(=O)c3cc(NC(=O)/C=C/C(=O)Nc4cc(C(=O)Nc5cc(C(=O)Nc6cc(C(=O)NCCC(=N)N)n(C)c6)n(C)c5)n(C)c4)cn3C)cn2C)cc1C(=O)NCCC(=N)N |  |  |  | 100 | 625 | Activity (CCRF-CEM [4]): Active
Cl.Cl.Cn1cc(NC(=O)c2cc(NC(=O)c3cc(NC(=O)c4ccc(C(=O)Nc5cc(C(=O)Nc6cc(C(=O)Nc7cc(C(=O)NCCC(=N)N)n(C)c7)n(C)c6)n(C)c5)nc4)cn3C)cn2C)cc1C(=O)NCCC(=N)N |  |  |  | >100 | > 6.28 | Activity (CCRF-CEM [4]): Active
Cn1cc(NC(=O)c2cc(NC(=O)[C@H]3CCC[C@@H]3C(=O)Nc3cc(C(=O)Nc4cc(C(=O)NCCC(=N)N)n(C)c4)n(C)c3)cn2C)cc1C(=O)NCCC(=N)N | 46.3 | Moderate | 168 |  |  | 
Cn1cc(NC(=O)c2cc(NC(=O)CCCCCCCCC(=O)Nc3cc(C(=O)Nc4cc(C(=O)NCCC(=N)N)n(C)c4)n(C)c3)cn2C)cc1C(=O)NCCC(=N)N |  |  |  |  |  | Activity (CCRF-CEM [8]): inactive
Cn1cc(NC(=O)c2cc(NC(=O)c3cc(NC(=O)CCC(=O)Nc4cc(C(=O)Nc5cc(C(=O)Nc6cc(C(=O)NCCC(=N)N)n(C)c6)n(C)c5)n(C)c4)cn3C)cn2C)cc1C(=O)NCCC(=N)N |  |  |  |  |  | Activity (CCRF-CEM [8]): inactive
Cn1cc(NC(=O)c2cc(NC(=O)[C@H]3C[C@H]3C(=O)Nc3cc(C(=O)Nc4cc(C(=O)NCCC(=N)N)n(C)c4)n(C)c3)cn2C)cc1C(=O)NCCC(=N)N | 42.5 | Moderate |  |  |  | 
Cn1cc(NC(=O)c2cc(NC(=O)CCCCCCC(=O)Nc3cc(C(=O)Nc4cc(C(=O)NCCC(=N)N)n(C)c4)n(C)c3)cn2C)cc1C(=O)NCCC(=N)N |  |  |  |  |  | Activity (CCRF-CEM [8]): inactive
Nc1ccn([C@H]2CC[C@@H](CO)O2)c(=O)n1 [ZALCITABINE] |  |  |  | >100 | > 135.14 | MIC50 (Murine leukemia virus [7]): 0.74 µg/mL (≈ 3.5 µM)
Cn1cc(NC(=O)c2cc(NC(=O)/C=C/C(=O)Nc3cc(C(=O)Nc4cc(C(=O)NCCC(=N)N)n(C)c4)n(C)c3)cn2C)cc1C(=O)NCCC(=N)N | 1.37 |  |  |  |  | Activity (CCRF-CEM [4]): Active
Cn1cc(NC(=O)c2cc(NC(=O)[C@H]3CCC(N)=N3)c[nH]2)cc1C(=O)NCCC(=N)N | 91 | Moderate | 750 |  |  | selectivity ratio (HIV-1): 8.2
Cc1cn([C@H]2C[C@H](N=[N+]=[N-])[C@@H](CO)O2)c(=O)[nH]c1=O [ZIDOVUDINE] |  |  |  | >100 | > 714000 | MIC50 (Murine leukemia virus [7]): 0.0014 µg/mL (≈ 0.00524 µM)
